# Results gathered from unrelated publications.
# Protocols differ between the studies behind these lines.
# Organism: Streptococcus pneumoniae
SMILES,assay,test system,conditions,measurement,result
O=c1[nH]cc(F)c(=O)[nH]1,"microbial killing, broth dilution",,48 h,MBC,0.25 µg/mL
CC[C@H]1OC(=O)[C@H](C)[C@@H](O[C@H]2C[C@@](C)(OC)[C@@H](O)[C@H](C)O2)[C@H](C)[C@@H](O[C@@H]2O[C@H](C)C[C@H](N(C)C)[C@H]2O)[C@](C)(OC)C[C@@H](C)C(=O)[C@H](C)[C@@H](O)[C@]1(C)O,microbial growth,,,MIC90,256 µg/mL
O=C(O)CN1C(=O)/C(=C/c2c3ccccc3c(-c3ccc(N(c4ccccc4)c4ccccc4)cc3)c3ccccc23)NC1=S,"microbial killing, broth dilution",ATCC49619,,MBC,> 1000 µg/mL
CN(C)c1cc(CNCC(C)(C)C)c(O)c2c1C[C@H]1C[C@H]3[C@H](N(C)C)C(O)=C(C(N)=O)C(=O)[C@@]3(O)C(O)=C1C2=O,microbial growth,157E,,MIC,< 0.06 µg/mL
CN(C)[C@@H]1C(O)=C(C(N)=O)C(=O)[C@@]2(O)C(O)=C3C(=O)c4c(cc5ccc(-c6cccnc6)cc5c4O)C[C@H]3C[C@@H]12,"microbial growth, broth dilution",ATCC49619,,MIC,32 µg/mL
O=C(O)CN1C(=O)/C(=C/c2ccc(-c3ccc(N(c4ccccc4)c4ccccc4)cc3)cc2)SC1=S,"microbial killing, broth dilution",ATCC49619,,MBC,500 µg/mL
COc1cc(Cc2cnc(N)nc2N)cc(OC)c1OC,"microbial killing, broth dilution",,48 h,MBC,0.25 µg/mL
CN(C)c1ccc(-c2ccc3cc4c(c(O)c3c2)C(=O)C2=C(O)[C@]3(O)C(=O)C(C(N)=O)=C(O)[C@@H](N(C)C)[C@@H]3C[C@@H]2C4)cc1,"microbial growth, broth dilution",ATCC49619,,MIC,32 µg/mL
